Experimental data as given in ChEMBL document CHEMBL5252676, “Dimeric polyphenols to pave the way for new antimalarial drugs” (RSC Med Chem, 2023).
Converted amounts (≈) assume the structure as drawn. The source made the active and inactive calls. The calls are words filed in the database; no cut-off is given here.

How the values were obtained:
Plasmodium falciparum [1] = assay: Antiplasmodial activity against chloroquine-resistant Plasmodium falciparum FcB1 assessed as intraerythrocytic growth inhibition; type: functional, organism-based
Outline: (§1)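 Asexual intraerythrocytic P. falciparum cultured at 37 °C in RPMI with glucose, hypoxanthine, gentamycin and 10% pooled human A+/O+ serum. DMSO stocks of 5–10 mg mL⁻¹ diluted in RPMI, final DMSO at most 1%. Eight two-fold dilutions tested in three consecutive assays. Growth read as Plasmodium lactate dehydrogenase activity at 650 nm against parasitized RBC (100%) and free RBC (0%). IC50 in triplicate; artemisinin and quinine as controls.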

[2] = Toxicity in zebrafish embryo assessed as developmental defects at 10 to 100 ug/ml measured 24 hrs post fertilization; set-up: species or system Danio rerio; conditions: in vivo, dose 10-100 µg/ml
[3] = Hemolytic activity in RBC (unknown origin) assessed as hemolysis at 100 ug/ml incubated for 1 hrs by absorbance based microplate reader analysis relative to control; type: toxicity, cell-based, Erythrocyte; conditions: red blood cells, at 100 µg/mL, read-out: Activity
Outline: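 Human A⁺/O⁺ RBC, 10% v/v in PBS, exposed to compound at 100 μg mL⁻¹ final (DMSO < 1%), in duplicate, stirred 1 h at RT. Centrifuged, supernatant OD₅₅₀ read. % lysis = (sample − PBS)/(1% Triton X-100 − PBS) × 100.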

Plasmodium falciparum [4] = assay: Antiplasmodial activity against chloroquine-sensitive Plasmodium falciparum 3D7 assessed as intraerythrocytic growth inhibition; type: functional, organism-based; outline: as §1
[5] = Selectivity index, ratio of IC50 for cytotoxicity against HUVEC cells to IC50 for antiplasmodial activity against chloroquine-sensitive Plasmodium falciparum 3D7; type: toxicity, cell-based; conditions: human, read-out: Ratio IC50
[6] = Toxicity in zebrafish embryo assessed as survival at 10 to 100 ug/ml measured 24 hrs post fertilization relative to control; set-up: species or system Danio rerio; conditions: in vivo, at 10 to 100 µg/mL, dose 10-100 µg/ml, read-out: Activity
Outline: (§2)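 Zebrafish embryos were synchronized 24 h after collection and kept at 28 °C with chorion intact, 20 per condition in duplicate. They were exposed to 100, 50, 25 or 10 μg mL⁻¹ from 100 mg mL⁻¹ DMSO stocks (final DMSO under 0.1%), with medium renewed daily for 3 days. Aspect, hatching and mortality were followed to 96 hpf against 30 control embryos in water with 0.1% DMSO.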

[7] = Toxicity in zebrafish embryos assessed as brain misshape at 10 to 100 ug/ml measured for 3 days; type: tissue-based, Danio rerio; conditions: in vivo, 72 h, dose 10-100 µg/ml, time 3 day
[8] = Toxicity in zebrafish embryos assessed as egg hatching at 10 to 100 ug/ml measured for 72 hrs relative to control; type: tissue-based, Danio rerio; conditions: in vivo, at 10 to 100 µg/mL, dose 10-100 µg/ml
[9] = Toxicity in zebrafish embryos assessed as reduction in brain size at 10 to 100 ug/ml measured for 3 days; type: tissue-based, Danio rerio; conditions: in vivo, 72 h, dose 10-100 µg/ml, time 3 day
[10] = Toxicity in zebrafish embryos assessed as survival at highest concentration measured for 3 days relative to control; set-up: species or system Danio rerio; conditions: in vivo, time 3 day, read-out: Activity; outline: as §2
[11] = Toxicity in zebrafish embryos assessed as modified heart rate at 10 to 100 ug/ml measured for 3 days; set-up: species or system Danio rerio; conditions: in vivo, 72 h, dose 10-100 µg/ml, time 3 day
[12] = Cytotoxicity against HUVEC cells assessed as inhibition of cell growth incubated for 48 hrs by fluorescence based assay; type: toxicity; conditions: human
Outline: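 HUVEC in EGM-2, at most 10 passages, seeded at 2.5 × 10⁴ cells/well and grown 24 h at 37 °C. Six 2-fold concentrations in triplicate (DMSO max 0.5%) for 48 h. PrestoBlue for 2–3 h, fluorescence 560–590 nm, growth compared with untreated cells. n = 3 separate tests.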

Plasmodium falciparum [13] = assay: Antiplasmodial activity against multidrug-resistant Plasmodium falciparum W2 assessed as intraerythrocytic growth inhibition; type: functional, organism-based; outline: as §1
[14] = Aqueous solubility of compound assessed as Cmax incubated for 3 days by UV spectrophotometer based shake-flask method; type: physicochemical; conditions: water (aqueous); time 3 day; read-out: Cmax
Outline: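 Shake-flask: excess solid stirred overnight in MilliQ water at RT (~25 °C), filtered 0.45 μm, diluted, absorbance read at the λmax from a UV scan. Quantified against a 3-point calibration curve (R² > 0.95). Fresh saturated solutions were made on 3 consecutive days.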

[15] = Toxicity in mouse at 150 mg/kg, ip administered 2 hrs once for 6 hrs and measured for 24 hrs; type: organism-based; conditions: in vivo
Outline: (§3)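 Two mice per route (i.p. or p.o.) received 4 increasing doses over 6 h (every 2 h) in Tween 80/EtOH/saline (7/3/90), then were followed for 24 h for health or behavioural problems. Maximal dose is set as 50% of the cumulative dose giving toxicity.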

[16] = Toxicity in mouse at 200 mg/kg, po administered 2 hrs once for 6 hrs and measured for 24 hrs; type: organism-based; conditions: in vivo; outline: as §3
Plasmodium berghei [17] = assay: Antiplasmodial activity against Plasmodium berghei NK173 infected in Swiss CD-1 mouse model of malaria assessed as reduction in parasitaemia at 50 mg/kg, ip measured after 4 days by giemsa staining based microscopic analysis relative to control; type: functional; set-up: scale not given: the % may be the effect or the level left; conditions: time 4 day
Outline: (§4)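 Peters' 4-day suppressive test: female Swiss CD1 mice (10 weeks, 25 ± 2 g), six per group, infected i.p. with P. berghei NK173-parasitized RBC at D1. Dosing 2–3 h post-infection, then daily for 3 days, in 7% Tween 80/3% EtOH in saline. Giemsa thin tail-blood smears (≥500 erythrocytes) at D4 (2 h post-dose) and D7. Inhibition is taken versus vehicle controls.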

Plasmodium berghei [18] = assay: Antiplasmodial activity against Plasmodium berghei NK173 infected in Swiss CD-1 mouse model of malaria assessed as reduction in parasitaemia at 50 mg/kg, po measured after 4 days by giemsa staining based microscopic analysis relative to control; type: functional; set-up: scale not given: the % may be the effect or the level left; conditions: time 4 day; outline: as §4
[19] = Toxicity in zebrafish embryos assessed as reduction in egg hatching at 10 to 100 ug/ml measured 5 days post fertilization; set-up: species or system Danio rerio; conditions: in vivo, 120 h, dose 10-100 µg/ml, time 5 day
[20] = Toxicity in zebrafish embryos assessed as reduction in egg hatching measured for 72 hrs; set-up: species or system Danio rerio; conditions: in vivo, dose 10-100 µg/ml
Plasmodium berghei [21] = assay: Antiplasmodial activity against Plasmodium berghei NK173 infected in Swiss CD-1 mouse model of malaria assessed as reduction in parasitaemia at 4 mg/kg, ip measured after 7 days by giemsa staining based microscopic analysis; type: functional, organism-based; conditions: time 7.0 day; outline: as §4
Plasmodium berghei [22] = assay: Antiplasmodial activity against Plasmodium berghei NK173 infected in Swiss CD-1 mouse model of malaria assessed as reduction in parasitaemia at 25 mg/kg, po measured after 7 days by giemsa staining based microscopic analysis; type: functional, organism-based; conditions: time 7.0 day; outline: as §4

Row | SMILES | IC50 (Plasmodium falciparum [1]) [µM] | hemolysis at 1 h, 100 ug/ml [3] [%] | IC50 (Plasmodium falciparum [4]) [µM] | selectivity ratio [5] | IC50 at 48 h [12] [µM] | IC50 (Plasmodium falciparum [13]) [µM] | solubility thermodynamic at 72 h [14] [µM] | other results
1 | O=C(OCCOC(=O)c1cc(O)c(O)c(O)c1)c1cc(O)c(O)c(O)c1 | 3.7 | < 1 | 3.7 | 19 | 69 | 6.7 | 430 (≈ 157 µg/mL) | Activity [2]: Non-Toxic; survival at 24 h [6]: > 95%; Activity [7]: Non-Toxic; Activity [8]: 100%; Activity [9]: Non-Toxic; survival at 72 h [10]: > 90%; Activity [11]: Non-Toxic
2 | O=C(OCCCOC(=O)c1cc(O)c(OCCO)c(O)c1)c1cc(O)c(O)c(O)c1 | 4.3 | < 1 | 20 | > 14 | > 118 | 7.6 | – | –
3 | COCOc1cc(C(=O)OCCCOC(=O)c2cc(OCOC)c(OCc3ccccc3)c(OCOC)c2)cc(OCOC)c1OCc1ccccc1 | – | < 1 | 4.5 | – | – | – | 3 (≈ 2.21 µg/mL) | –
4 | O=C(OCCCOC(=O)c1cc(O)c(O)c(O)c1)c1cc(O)c(O)c(O)c1 | 3.2 | < 1 | 5.8 | > 23 | > 132 | 4.1 | 2700 (≈ 1030 µg/mL) | Activity [15]: Non-Toxic; Activity [2]: Non-Toxic; survival at 24 h [6]: > 95%; Activity [7]: Non-Toxic; Activity [16]: Non-Toxic; Activity [8]: 100%; Activity [9]: Non-Toxic; survival at 72 h [10]: > 90%; Activity [11]: Non-Toxic; Activity (Plasmodium berghei [17]): 26%; Activity (Plasmodium berghei [18]): 5%
5 | O=C(OCCCOC(=O)c1cc(O)c(O)c(O)c1)c1cc(O)cc(O)c1 | 3.8 | < 1 | 4.6 | > 21 | – | 3.6 | 1200 (≈ 437 µg/mL) | –
6 | C[C@@H]1CC[C@H]2[C@@H](C)C(=O)O[C@@H]3O[C@@]4(C)CC[C@@H]1[C@]32OO4 [ARTEMISININ] | 17 | < 1 | 0.013 | – | – | – | – | –
7 | O=C(NCCCOC(=O)c1cc(O)c(O)c(O)c1)c1cc(O)c(O)c(O)c1 | 4.7 | < 1 | 6.3 | 11 | 59 | 6.8 | 2100 (≈ 797 µg/mL) | Activity [2]: Non-Toxic; Activity [19]: Toxic; survival at 24 h [6]: > 95%; Activity [7]: Non-Toxic; Activity [9]: Non-Toxic; Activity [20]: Dose-Dependent Effect; survival at 72 h [10]: > 90%; Activity [11]: Non-Toxic
8 | C=C[C@H]1CN2CC[C@H]1C[C@H]2[C@H](O)c1ccnc2ccc(OC)cc12 [QUININE] | – | < 1 | 0.6 | – | – | – | – | –
9 | O=C(OCCCOC(=O)c1ccccc1)c1ccccc1 | – | < 1 | > 352 | – | – | – | 7 (≈ 1.99 µg/mL) | –
10 | O=C(Nc1ccc(OC(=O)c2cc(O)c(O)c(O)c2)cc1)c1cc(O)c(O)c(O)c1 | 3.1 | < 1 | 3.9 | > 13 | > 121 | 2.9 | 66 (≈ 27.3 µg/mL) | –
11 | O=C(OCCCCOC(=O)c1cc(O)c(O)c(O)c1)c1cc(O)c(O)c(O)c1 | 5.7 | < 1 | 3.7 | > 35 | > 127 | 5 | 150 (≈ 59.1 µg/mL) | Activity [2]: Non-Toxic; survival at 24 h [6]: > 95%; Activity [7]: Non-Toxic; Activity [8]: 100%; Activity [9]: Non-Toxic; survival at 72 h [10]: > 90%; Activity [11]: Non-Toxic
12 | O=C(OCCCOC(=O)c1ccc(O)c(O)c1)c1ccc(O)c(O)c1 | – | < 1 | 9 | > 42 | > 144 | – | 33 (≈ 11.5 µg/mL) | –
13 | CCN(CC)CCCC(C)Nc1ccnc2cc(Cl)ccc12 (stereo not drawn) [CHLOROQUINE] | – | < 1 | – | – | – | – | – | Activity (Plasmodium berghei [21]): inactive; Activity (Plasmodium berghei [22]): inactive
14 | O=C(OCCCOC(=O)c1cc(O)c(O)c(O)c1)c1ccccc1 | 11 | < 1 | 27 | 3 | 78 | 13 | 600 (≈ 199 µg/mL) | –
15 | O=C(OCCCOC(=O)c1cc(O)c(O)c(O)c1)c1ccc(O)c(O)c1 | 4.9 | < 1 | 5.5 | 41 | 84 | 7.6 | 280 (≈ 102 µg/mL) | –
16 | O=C(OCCCOC(=O)c1cc(O)c(OCc2ccc3ccccc3c2)c(O)c1)c1cc(O)c(OCc2ccc3ccccc3c2)c(O)c1 | 1.1 | < 1 | 4 | 2.4 | 9.7 | 1.8 | – | –
17 | O=C(OCCCOC(=O)c1cc(O)c(OCc2ccc3ccccc3c2)c(O)c1)c1cc(O)c(OCc2ccccc2)c(O)c1 | 0.9 | < 1 | 0.9 | 5 | 6.9 | 0.4 | – | –
18 | COCOc1cc(C(=O)OCCCOC(=O)c2cc(OCOC)c(OCc3ccc4ccccc4c3)c(OCOC)c2)cc(OCOC)c1OCc1ccccc1 | – | < 1 | 21 | – | – | – | – | –
19 | O=C(OCCCOC(=O)c1cc(O)c(OCCOCc2ccccc2)c(O)c1)c1cc(O)c(OCCOCc2ccccc2)c(O)c1 | – | < 1 | 3.2 | 5 | 15 | – | – | –
20 | O=C(Nc1cccc(OC(=O)c2cc(O)c(O)c(O)c2)c1)c1cc(O)c(O)c(O)c1 | 3.7 | < 1 | 2.1 | 6 | 54 | 3.4 | 300 (≈ 124 µg/mL) | –
